From PubChem
The list is not random: actives were taken first. Their share in the collection is about 3.1%.
Beta cell apopt: beta cell apoptosis inhibition. INS-1E cytokine-induced death, ATP luminescence, 48 h; percent of positive-control rescue, neutral wells zero. protection from apoptosis, % (concentration not given with the values). 300,000 compounds, 0.8% hits. AID 435005;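 active means Every replicate reaches about 75%, or at least half do and their mean reaches it too, limit read from the data; inconclusive means At least half of replicates reach the limit but their mean does not; inactive means Under half of replicates reach the limit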;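 further: 0% = cytokine-treated negative control wells and 100% = positive control rescue; higher means more ATP so stronger rescue from cytokine killing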
CSC inhib: cancer stem cell inhibition; cancer stem cell-like cells viability, luminescence; inhibition, % at 7.5 µM; 300,000 compounds, 1.1% hits; AID 2717; in the data active means inhibition above about 75%; inconclusive means no clear call, values can overlap the other calls; tested in HMLE shEcad cells
HIF act: HIF pathway transcriptional activation; U2OS HRE-luciferase reporter, luminescence; normalized: DMSO 0%, desferrioxamine 100%; activation, % at 7.5 µM (by protocol); 300,000 compounds, 0.32% hits;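 active means mean activation of at least 10% of the iron chelator positive control signal, with at least half of replicates also reaching 10%; inconclusive means mean and replicate majority disagree about reaching 10%; inactive means mean and most replicates under 10%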
Calb FLC: C. albicans growth modulation with fluconazole | 300,000 compounds, 0.57% hits | growth inhibition, % (no concentration beside the values) | C. albicans CaCi-2 (fluconazole-resistant clinical isolate) + fluconazole, Alamar Blue growth, 48 h;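 active means growth inhibition above about 58% in most replicates, limit read from the data, passing the limit was not always enough; inconclusive means exactly half the replicates above a set limit; inactive means most replicates below a set limit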;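 further: all wells also contain fluconazole at 8 µg/ml as a sub-toxic cotreatment; 0% = median of DMSO wells and 100% = median of geldanamycin control wells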
PolyA inh: yeast polyadenylation inhibition; S. cerevisiae SKY197-pL101 polyadenylation reporter, beta-gal luminescence; efflux-impaired pdr1/pdr3 knockout yeast; score 100 = 6 SD above DMSO; activity score, % at 12 µM; 300,000 compounds, 0.02% hits; AID 1875;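 active means lowest replicate activity score at least 50, where 100 means six control SD above control mean; inconclusive means lowest score under 50 but half or more replicates reach 50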;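 further: yeast exposed to compound for 9 h at 30 °C; higher score means more reporter readthrough which indicates perturbed polyadenylation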
T cruzi inh: T. cruzi replication inhibition; T. cruzi beta-gal in NIH3T3, luminescence, 90 h; inhibition, % (no concentration beside the values); 300,000 compounds, 1.4% hits;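 active means mean inhibition across valid replicates above about 55%, limit read from the data; inconclusive means mean below that limit but half or more replicates reach it; inactive means mean below it, under half of replicates reach it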;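 further: signal also drops with host cell toxicity which is not excluded here; 0% = plate median of DMSO wells and 100% = zero luminescence signal; higher percent means less beta-gal luminescence so fewer parasites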
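System: Mouse NIH/3T3 fibroblasts infected with β-gal-expressing T. cruzi Tulahuen C4 | Quantity: NIH/3T3 cells, 5,000 per well | Reagent: 5000 reporter trypomastigotes per well | Dosing: Compound pinned at 50 nL/well, DMSO | Schedule: 3 h host attachment, then at least 90 h co-culture | Detection: GalScreen luminescence, 60 min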
Active calls of the source: *.

COc1cc(CC(=O)OCC(=O)NCc2ccco2)cc(OC)c1OC was read as Beta cell apopt 0.2 and CSC inhib -2.4.
For Cc1ccc(S(=O)(=O)N2CCN(C(=O)COC(=O)/C=C/c3ccccc3[N+](=O)[O-])CC2)c(C)c1 the results were Beta cell apopt -4.0, CSC inhib -1.0, HIF act 0.2, Calb FLC -5.4, PolyA inh -6.7 and T cruzi inh -12.5.
`CC(C)=CC(=O)Nc1nc2ccc([N+](=O)[O-])cc2s1` gave HIF act 0.8, Calb FLC -22.1, PolyA inh -37.7 and T cruzi inh 31.6.
CN(C)c1ccc(P(=O)(Nc2ccc([N+](=O)[O-])cc2)N2CCOCC2)c(NC(=O)c2cccs2)c1 (stereo not drawn) was read as Beta cell apopt 4.6, CSC inhib 11.9, HIF act 0.0, Calb FLC -4.9, PolyA inh -13.5 and T cruzi inh 33.6.
For COc1cc2c(cc1OC)CN(C(=O)COc1ccc(C)c(C)c1)CC2 the results were Beta cell apopt -1.1, CSC inhib 0.2, HIF act -0.5, Calb FLC 22.1, PolyA inh -20.2 and T cruzi inh 55.5*.
Screening O=C(NC1CC1)c1ccc(N2CCCCC2)c([N+](=O)[O-])c1 returned CSC inhib 0.2, HIF act 1.9, Calb FLC -3.6, PolyA inh 1.8 and T cruzi inh 12.9.
For CC(C)(C)c1cc(-c2n[nH]c(=S)n2-c2ccccc2F)n[nH]1 the results were Beta cell apopt -3.7, CSC inhib -15.4, HIF act 2.1, Calb FLC 8.9, PolyA inh -7.3 and T cruzi inh -0.7.
`CC1CCC(C(C)C)C(OC(=O)Cn2c(-c3ccccc3)[n+](C)c3ccccc32)C1` (stereo not drawn) gave Beta cell apopt 104.5*, CSC inhib 17.2, HIF act 0.0, Calb FLC 17.0, PolyA inh 5.9 and T cruzi inh 46.2.
For Cc1ccc(N(C(=O)c2csnn2)C(C(=O)NCc2ccccc2)c2ccccn2)cc1 (stereo not drawn) the results were Beta cell apopt 0.6, CSC inhib 2.8, HIF act 1.1, Calb FLC 0.2, PolyA inh 4.6 and T cruzi inh 7.5.
CN(C)c1ccc(-n2cccc2/C=C/[N+](=O)[O-])cc1 was read as Beta cell apopt 21.0, CSC inhib 87.2*, HIF act 1.1, Calb FLC -34.0, PolyA inh 1.3 and T cruzi inh 16.3.
CN(C)CCCn1c(SCC(=O)Nc2nc(-c3cccc(Br)c3)cs2)nc2ccccc2c1=O was read as Beta cell apopt 14.8, CSC inhib inconclusive, HIF act 0.8, Calb FLC -4.4, PolyA inh 8.0 and T cruzi inh 68.3*.
Screening C[C@@H]1CN([C@@H](C)CO)C(=O)Cc2cc(NC(=O)Nc3ccc(C(F)(F)F)cc3)ccc2O[C@@H]1CN(C)S(=O)(=O)c1ccc(Cl)cc1 returned Beta cell apopt 35.1 and CSC inhib 131.9*.
CCOC(=O)c1c(NC(=O)CN2CCCCC2)sc(CN(C)C)c1-c1ccccc1 was read as Beta cell apopt 6.3, CSC inhib 8.2, HIF act 0.1, Calb FLC 10.8, PolyA inh -7.4 and T cruzi inh 67.7*.
`O=C(/C=C/Sc1ccccc1)c1ccccc1` gave Beta cell apopt -1.4, CSC inhib 49.1, HIF act 4.6, Calb FLC 22.2, PolyA inh -48.1 and T cruzi inh 23.7.
`Cc1[nH]n(-c2ccccc2)c(=O)c1N=Nc1ccccc1C(=O)N1CCOCC1` gave Beta cell apopt -3.0, CSC inhib -3.3, HIF act -0.1, Calb FLC 5.7, PolyA inh -6.8 and T cruzi inh 11.1.
Screening COc1ccc(/C=N/Nc2nccnc2Cl)c(OC)c1 returned Beta cell apopt -7.9, CSC inhib -1.2, HIF act 2.6, Calb FLC -11.1, PolyA inh 9.4 and T cruzi inh 9.6.
For CCCCCC(=O)Nc1ccc(C2C(=O)c3ccccc3C2=O)cc1 the results were Beta cell apopt -6.2, CSC inhib -14.8, HIF act 0.6, Calb FLC -3.5, PolyA inh -0.9 and T cruzi inh -9.9.
Screening Cc1nnc(NC(=O)C(C)Sc2nnc(CNC(=O)c3ccccc3F)n2C)s1 (stereo not drawn) returned CSC inhib -9.7, HIF act -41.7, Calb FLC 3.4, PolyA inh -9.3 and T cruzi inh -4.1.
For COCc1cc(Sc2ccc(Cl)cc2)nc(C)n1 the results were Beta cell apopt -5.9, CSC inhib 4.9, HIF act -0.1, Calb FLC -0.8, PolyA inh -7.1 and T cruzi inh -8.0.
Screening COc1ccc(O)c(/C=N/NC(=O)c2cccc(N3CCCC3=O)c2)c1 returned Beta cell apopt 93.6*, HIF act 6.7, Calb FLC -6.6, PolyA inh 7.9 and T cruzi inh 19.1.
COc1cc(CN(C(=O)c2ccco2)C2CCS(=O)(=O)C2)cc(OC)c1OC (stereo not drawn) was read as HIF act 0.2, Calb FLC 8.0, PolyA inh -11.7 and T cruzi inh -4.2.
CCOC(=O)N1CCN(C(=O)c2ccc(CS(=O)c3ccccc3)o2)CC1 (stereo not drawn) was read as Beta cell apopt -3.0, CSC inhib 13.7, HIF act -1.3, Calb FLC -0.4, PolyA inh -13.8 and T cruzi inh -13.1.
`Cc1ccccc1Oc1cc(NC(=O)CCCn2nc(C)c([N+](=O)[O-])c2C)cc([N+](=O)[O-])c1` gave Beta cell apopt 105.1*, CSC inhib 25.6, HIF act -0.1, Calb FLC 0.0, PolyA inh 5.1 and T cruzi inh 37.3.
Cc1ccccc1Cn1ccc(=NCc2ccccc2)cc1 was read as Beta cell apopt 102.6*, CSC inhib -0.2, HIF act -0.5, Calb FLC -20.7, PolyA inh 14.8 and T cruzi inh 31.0.
COc1ccc(NC(=O)CCNC(=O)c2ccco2)cc1S(=O)(=O)N(C)C was read as Beta cell apopt -2.2, CSC inhib 5.6, HIF act -0.4, Calb FLC -13.5, PolyA inh -1.5 and T cruzi inh -4.2.
`N#Cc1nc(-c2ccc(OCc3ccccc3Cl)cc2)oc1NCCCn1ccnc1` gave Beta cell apopt 0.5, CSC inhib 93.6*, HIF act 0.0, Calb FLC 16.4, PolyA inh 6.8 and T cruzi inh 36.9.
Screening O=C(CC(Sc1ccc(Br)cc1)C(=O)O)c1ccc(Br)cc1 (stereo not drawn) returned HIF act -0.8, Calb FLC -4.8, PolyA inh 18.6 and T cruzi inh 54.8*.
C[C@H]1[C@H](C)CC[C@]2(C(=O)O)CC[C@]3(C)C(=CC[C@@H]4[C@@]5(C)CC[C@H](O)C(C)(C)[C@@H]5CC[C@]43C)[C@H]12 was read as Beta cell apopt 22.4, CSC inhib 65.8, HIF act 0.2, PolyA inh 0.0 and T cruzi inh 2.9.
For O=[N+]([O-])/C=C/c1c(OCc2ccccc2)ccc2ccccc12 the results were Beta cell apopt 115.3*, CSC inhib -9.3, HIF act -0.2, Calb FLC 9.4, PolyA inh -68.6 and T cruzi inh 54.3.
